Test results taken from ChEMBL document CHEMBL1153837, “Intracellular pharmacokinetics of once versus twice daily zidovudine and lamivudine in adolescents” (Antimicrob Agents Chemother, 2007).

Tests used:
Homo sapiens [1] = species: Homo sapiens; test: Cmax in HIV-infected human assessed as Lamivudine triphosphate level in PBMC at 300 mg QD for 7 days measured per 10^6 cells in presence of zidovudine; assay type: ADME, organism-based; set-up: dose 300 mg; details: 168 h
How it was run: (§1)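 Adolescents on Combivir QD (two tablets) gave a predose morning sample, then bloods at 2, 4, 6, 12 and 24 h. PBMC were lysed in 70% methanol (15 mM Tris pH 7.0) and anion-exchange cartridges separated MP/DP/TP by KCl step elution. Fractions were dephosphorylated with acid phosphatase, then ZDV or 3TC was measured by RIA (LOQ 0.15 ng/ml). Noncompartmental parameters; AUC by trapezoidal method; undetectables set to half LLOQ.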

Homo sapiens [2] = species: Homo sapiens; test: Tmax in HIV-infected human assessed as Lamivudine triphosphate level in PBMC at 300 mg QD for 7 days in presence of zidovudine; assay type: ADME, organism-based; details: in vivo, 168 h; how it was run: as §1
Homo sapiens [3] = test: Drug metabolism in HIV-infected human PBMC assessed as lamivudine monophosphate level at 300 mg administered in two courses, first QD for 7 days followed by BID for 7 to 14 days and second course the subjects were switched to the other regimen measured per 10^6 cells in presence of lamivudine
Homo sapiens [4] = test: Drug metabolism in HIV-infected human PBMC assessed as lamivudine parent-drug level at 300 mg administered in two courses, first QD for 7 days followed by BID for 7 to 14 days and second course the subjects were switched to the other regimen measured per 10^6 cells in presence of zidovudine
Homo sapiens [5] = test: Drug metabolism in HIV-infected human PBMC assessed as lamivudine diphosphate level at 300 mg administered in two courses, first QD for 7 days followed by BID for 7 to 14 days and second course the subjects were switched to the other regimen measured per 10^6 cells in presence of lamivudine
Homo sapiens [6] = species: Homo sapiens; test: AUC in HIV-infected human assessed as Lamivudine triphosphate level in PBMC at 300 mg QD for 7 days in presence of zidovudine; assay type: ADME, organism-based; details: in vivo, 168 h; how it was run: as §1
Homo sapiens [7] = species: Homo sapiens; test: Cmax in HIV-infected human assessed as Lamivudine monophosphate level in PBMC at 300 mg QD for 7 days measured per 10^6 cells in presence of zidovudine; assay type: ADME, organism-based; set-up: dose 300 mg; details: 168 h; how it was run: as §1
Homo sapiens [8] = species: Homo sapiens; test: Tmax in HIV-infected human assessed as Lamivudine diphosphate level in PBMC at 300 mg QD for 7 days in presence of zidovudine; assay type: ADME, organism-based; details: in vivo, 168 h; how it was run: as §1
Homo sapiens [9] = species: Homo sapiens; test: AUC in HIV-infected human assessed as Lamivudine monophosphate level in PBMC at 300 mg QD for 7 days in presence of zidovudine; assay type: ADME, organism-based; details: in vivo, 168 h; how it was run: as §1
Homo sapiens [10] = species: Homo sapiens; test: Tmax in HIV-infected human assessed as Lamivudine monophosphate level in PBMC at 300 mg QD for 7 days in presence of zidovudine; assay type: ADME, organism-based; details: in vivo, 168 h; how it was run: as §1
Homo sapiens [11] = test: Drug metabolism in HIV-infected human PBMC assessed as lamivudine monophosphate level at 300 mg administered in two courses, first BID for 7 to 14 days followed by QD for 7 days and second course the subjects were switched to the other regimen measured per 10^6 cells in presence of lamivudine
Homo sapiens [12] = species: Homo sapiens; test: AUC in HIV-infected human assessed as Lamivudine diphosphate level in PBMC at 300 mg QD for 7 days in presence of zidovudine; assay type: ADME, organism-based; details: in vivo, 168 h; how it was run: as §1
Homo sapiens [13] = test: Drug metabolism in HIV-infected human PBMC assessed as lamivudine parent-drug level at 300 mg administered in two courses, first BID for 7 to 14 days followed by QD for 7 days and second course the subjects were switched to the other regimen measured per 10^6 cells in presence of zidovudine
Homo sapiens [14] = species: Homo sapiens; test: Cmax in HIV-infected human assessed as Lamivudine diphosphate level in PBMC at 300 mg QD for 7 days measured per 10^6 cells in presence of zidovudine; assay type: ADME, organism-based; set-up: dose 300 mg; details: 168 h; how it was run: as §1
Homo sapiens [15] = species: Homo sapiens; test: Cmax in HIV-infected human assessed as zidovudine monophosphate level in PBMC at 600 mg QD for 7 days measured per 10^6 cells in presence of Lamivudine; assay type: ADME, organism-based; set-up: dose 600 mg; details: 168 h; how it was run: as §1
Homo sapiens [16] = test: Drug metabolism in HIV-infected human PBMC assessed as zidovudine parent-drug level at 600 mg administered in two courses, first QD for 7 days followed by BID for 7 to 14 days and second course the subjects were switched to the other regimen measured per 10^6 cells in presence of Lamivudine; assay type: ADME, organism-based
How it was run: (§2)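 Randomized crossover of Combivir: 600 mg ZDV/300 mg 3TC QD versus 300 mg/150 mg BID, in either order. Predose morning PBMC samples were taken on each regimen. Metabolites were separated on QMA cartridges, acid-phosphatase dephosphorylated, C-18 cleaned and quantified by RIA, reported per 10⁶ cells. Values below LLOQ were imputed as half LLOQ. Regimens were compared by Wilcoxon rank-sum; BID/QD ratios as medians with 95% CI.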

Homo sapiens [17] = test: Drug metabolism in HIV-infected human PBMC assessed as zidovudine triphosphate level at 600 mg administered in two courses, first QD for 7 days followed by BID for 7 to 14 days and second course the subjects were switched to the other regimen measured per 10^6 cells in presence of Lamivudine; assay type: ADME, organism-based; how it was run: as §2
Homo sapiens [18] = species: Homo sapiens; test: Cmax in HIV-infected human assessed as zidovudine triphosphate level in PBMC at 600 mg QD for 7 days measured per 10^6 cells in presence of Lamivudine; assay type: ADME, organism-based; set-up: dose 600 mg; details: 168 h; how it was run: as §1
Homo sapiens [19] = species: Homo sapiens; test: AUC in HIV-infected human assessed as zidovudine monophosphate level in PBMC at 600 mg QD for 7 days in presence of Lamivudine; assay type: ADME, organism-based; details: in vivo, 168 h; how it was run: as §1
Homo sapiens [20] = test: Drug metabolism in HIV-infected human PBMC assessed as zidovudine diphosphate level at 600 mg administered in two courses, first BID for 7 to 14 days followed by QD for 7 days and second course the subjects were switched to the other regimen measured per 10^6 cells in presence of Lamivudine; assay type: ADME, organism-based; how it was run: as §2
Homo sapiens [21] = test: Drug metabolism in HIV-infected human PBMC assessed as zidovudine triphosphate level at 600 mg administered in two courses, first BID for 7 to 14 days followed by QD for 7 days and second course the subjects were switched to the other regimen measured per 10^6 cells in presence of Lamivudine; assay type: ADME, organism-based; how it was run: as §2
[22] = Half life in HIV-infected human plasma at 1500 mg; assay type: ADME, cell-free
Homo sapiens [23] = species: Homo sapiens; test: Cmax in HIV-infected human assessed as zidovudine diphosphate level in PBMC at 600 mg QD for 7 days measured per 10^6 cells in presence of Lamivudine; assay type: ADME, organism-based; set-up: dose 600 mg; details: 168 h; how it was run: as §1
Homo sapiens [24] = test: Drug metabolism in HIV-infected human PBMC assessed as zidovudine parent-drug level at 600 mg administered in two courses, first BID for 7 to 14 days followed by QD for 7 days and second course the subjects were switched to the other regimen measured per 10^6 cells in presence of Lamivudine; assay type: ADME, organism-based; how it was run: as §2
Homo sapiens [25] = species: Homo sapiens; test: AUC in HIV-infected human assessed as zidovudine diphosphate level in PBMC at 600 mg QD for 7 days in presence of Lamivudine; assay type: ADME, organism-based; details: in vivo, 168 h; how it was run: as §1
Homo sapiens [26] = species: Homo sapiens; test: AUC in HIV-infected human assessed as zidovudine triphosphate level in PBMC at 600 mg QD for 7 days in presence of Lamivudine; assay type: ADME, organism-based; details: in vivo, 168 h; how it was run: as §1
Homo sapiens [27] = test: Drug metabolism in HIV-infected human PBMC assessed as zidovudine monophosphate level at 600 mg administered in two courses, first BID for 7 to 14 days followed by QD for 7 days and second course the subjects were switched to the other regimen measured per 10^6 cells in presence of Lamivudine; assay type: ADME, organism-based; how it was run: as §2
[28] = Half life in HIV-infected human at 300 mg, po bid; details: in vivo
Homo sapiens [29] = species: Homo sapiens; test: Tmax in HIV-infected human assessed as zidovudine triphosphate level in PBMC at 600 mg QD for 7 days in presence of Lamivudine; assay type: ADME, organism-based; details: in vivo, 168 h; how it was run: as §1
Homo sapiens [30] = species: Homo sapiens; test: Tmax in HIV-infected human assessed as zidovudine diphosphate level in PBMC at 600 mg QD for 7 days in presence of Lamivudine; assay type: ADME, organism-based; details: in vivo, 168 h; how it was run: as §1
Homo sapiens [31] = species: Homo sapiens; test: Tmax in HIV-infected human assessed as zidovudine monophosphate level in PBMC at 600 mg QD for 7 days in presence of Lamivudine; assay type: ADME, organism-based; details: in vivo, 168 h; how it was run: as §1
[32] = Half life in HIV-infected human at 600 mg, po qd; details: in vivo
Homo sapiens [33] = test: Drug metabolism in HIV-infected human PBMC assessed as zidovudine monophosphate level at 600 mg administered in two courses, first QD for 7 days followed by BID for 7 to 14 days and second course the subjects were switched to the other regimen measured per 10^6 cells in presence of Lamivudine; assay type: ADME, organism-based; how it was run: as §2
Homo sapiens [34] = test: Drug metabolism in HIV-infected human PBMC assessed as zidovudine diphosphate level at 600 mg administered in two courses, first QD for 7 days followed by BID for 7 to 14 days and second course the subjects were switched to the other regimen measured per 10^6 cells in presence of Lamivudine; assay type: ADME, organism-based; how it was run: as §2

Nc1ccn([C@@H]2CS[C@H](CO)O2)c(=O)n1 [LAMIVUDINE]
Cmax (Homo sapiens [1]): 4840 fmol | Tmax (Homo sapiens [2]): 6.67 h | lamivudine monophosphate uptake (Homo sapiens [3]): 282 pmol | lamivudine parent-drug uptake (Homo sapiens [4]): 302 pmol | lamivudine diphosphate uptake (Homo sapiens [5]): 1934 pmol | AUC (Homo sapiens [6]): 65.19 pmol | Cmax (Homo sapiens [7]): 760 fmol | Tmax (Homo sapiens [8]): 6.37 h | AUC (Homo sapiens [9]): 10.42 pmol | Tmax (Homo sapiens [10]): 6.3 h | lamivudine monophosphate uptake (Homo sapiens [11]): 396 pmol | AUC (Homo sapiens [12]): 70.01 pmol | lamivudine parent-drug uptake (Homo sapiens [13]): 437 pmol | Cmax (Homo sapiens [14]): 4424 fmol

Cc1cn([C@H]2C[C@H](N=[N+]=[N-])[C@@H](CO)O2)c(=O)[nH]c1=O [ZIDOVUDINE]
Cmax (Homo sapiens [15]): 2997.65 fmol | Drug uptake (Homo sapiens [16]): 23.5 fmol | Drug uptake (Homo sapiens [17]): 9.3 fmol | Cmax (Homo sapiens [18]): 43.9 fmol | AUC (Homo sapiens [19]): 11883 fmol | Drug uptake (Homo sapiens [20]): 12.2 fmol | Drug uptake (Homo sapiens [21]): 15.4 fmol | half-life [22]: 1 h | Cmax (Homo sapiens [23]): 62.47 fmol | Drug uptake (Homo sapiens [24]): 23.5 fmol | AUC (Homo sapiens [25]): 627 fmol | AUC (Homo sapiens [26]): 502 fmol | Drug uptake (Homo sapiens [27]): 75.3 fmol | half-life [28]: 5.48 h | Tmax (Homo sapiens [29]): 4.74 h | Tmax (Homo sapiens [30]): 3.48 h | Tmax (Homo sapiens [31]): 2.44 h | half-life [32]: 6.3 h | Drug uptake (Homo sapiens [33]): 76.2 fmol | Drug uptake (Homo sapiens [34]): 11.5 fmol
